Laboratory results reported in the RNAGym collection of RNA variant scans (doi:10.1126/science.aae0568).
Fewer inactive variants are shown than the library holds.

B1: tRNA (parent)
chain: GUUCCGUUGGCGUAAUGGUAACGCGUCUCCCUCCUAAGGAGAAGACUGCGGGUUCGAGUCCCGUACGGAACG

Variants of: B1
Test: yeast fitness relative to wild type (ratio to wild type); higher = fitter; tRNA-Arg(CCU), competitive growth, 37 C, YPD
Procedure, shortened: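 The tRNA-Arg(CCU) gene variants were made by chemical synthesis with a 3% per-site mutation rate at 69 sites and inserted at the native genomic locus of Saccharomyces cerevisiae. After pooling, the strains were competed in YPD at 37°C for 24 hours in six parallel replicates. Gene amplicons from the start population and each end population were read by 100-nucleotide paired-end sequencing, and Darwinian fitness relative to wild type was taken from genotype frequency changes. Genotypes needed ≥ 100 starting reads, and estimates < 0.5 were set to 0.5.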

**Q.** Which yeast fitness does the source give for GUUCCGUUGGCGUAAUGGUAACGCGUCUCCAUCCUAAGGAGAAGACUACGGGUUCGAGUCCCGUACGGAACG [C31A G48A] here?
**A.** The yeast fitness was 0.764.

**Q.** For GUUCCGUUGGCCUAAUGGUUACGCAUCUCCCUCCUGAGGAGAAGACUGCGGGUUCGAGUCCCGUACGGAACG [G12C A20U G25A A36G], which yeast fitness is on record?
**A.** Its yeast fitness is ≤ 0.5.

**Q.** For GUUCCGUUGGCGUAAUGGUAACGCGUCUCCCUCCUAACCAGAAGACUGCGGGUGCGAGUCCCGUACGGAACG [G38C G39C U54G], which yeast fitness is on record?
**A.** Its yeast fitness is 0.545.

**Q.** For GUUCCGUUGGCGUAAUGGUAACGCGUCUCCCUCCUAAGGAGAAGAGUGUGGGUUCGAGUCCCGUACGGAACG [C46G C49U], which yeast fitness is on record?
**A.** The yeast fitness was 0.981.

**Q.** With GUCCCGUUGGAGUAAUGGUAACGCGUGUCCCUACUAAGGAGAAGAAUGCGGGUUCGAGUCCCGUACGGAACG [U3C C11A C27G C33A C46A] as the variant, how does the yeast fitness read?
**A.** The yeast fitness was 0.541.

**Q.** With GUCCCGUUGGAGUAAUGGUAACGCGUCUCCCGCCUAAGAAGAAGACUGCGGGUUCGAGUCAAGUACGGAACG [U3C C11A U32G G39A C61A C62A] as the variant, how does the yeast fitness read?
**A.** Its yeast fitness is ≤ 0.5.

**Q.** For GUUCAGUUGGCGUAAUGGUAACGGGUCUCCCUCCUCAGGAGAAGACUGCGGGUUCGAGUCCCGUACGGACCG [C5A C24G A36C A70C], which yeast fitness is on record?
**A.** Its yeast fitness is ≤ 0.5.

**Q.** With GUUCCGUUGGCGUAAUGGUAACGCGUCUCCGUCUUAAGGAGAAGACUGCGGGUUUGAGUCCCAUACGGAACG [C31G C34U C55U G63A] as the variant, how does the yeast fitness read?
**A.** The yeast fitness was ≤ 0.5.

**Q.** With GUGCCGUAGGCGUAAUGGUAACGAGUCUCCCUCCUAAGGAGAAGACUGCGGGUUCGAGUCCCGUACGGAGCG [U3G U8A C24A A70G] as the variant, how does the yeast fitness read?
**A.** Its yeast fitness is ≤ 0.5.

**Q.** With GUUCCGUUGACGUAAUGGUAACGCGUCUCCCUCCUAAGGAGAAGACUGCGGGUUCGAGUCCCGUACGUAACG [G10A G68U] as the variant, how does the yeast fitness read?
**A.** The yeast fitness was 0.75.

**Q.** For GUUCCGUUGGCAUAAUGGUAACGCGUCUCCCUCCUAAGGAGAAGACUGAGGCUUCGAGUCCCGUACGGAACG [G12A C49A G52C], which yeast fitness is on record?
**A.** The yeast fitness was ≤ 0.5.

**Q.** For GUUCCGUUGGCGUAAUGGUAACGCGUCUCCCUCCUAAGGUGAAGACUGAGGGUUCGAGUCCCGUACGGAACG [A40U C49A], which yeast fitness is on record?
**A.** Its yeast fitness is 0.638.

**Q.** Which yeast fitness does the source give for GUUCCGUUGGGGUAAUGGUAACGCGUCUUCCUCCUAAGGAGAAGACUGCGGGUUCGGGUCCCGUACGGAACG [C11G C29U A57G] here?
**A.** The yeast fitness was ≤ 0.5.

**Q.** For GUUCCGUAGGCGUAAUGGUAACGCGUCUCCCUCCUACGGAGAUGACUGCGGGUUCGAGUCCCGUACGGAACG [U8A A37C A43U], which yeast fitness is on record?
**A.** The yeast fitness was 0.541.

**Q.** Which yeast fitness does the source give for GUUGCGUUGGGGUAAUGGUAAUGCGUCUCCCUCCUAAGGAGAAGAGUGCGGGUUCGAGUCCCGUACGGAACG [C4G C11G C22U C46G] here?
**A.** The yeast fitness was ≤ 0.5.

**Q.** Which yeast fitness does the source give for GUUCCCUCGGCGUGAUGGUAACGCGUCUCCCUCCUAAGGAGAAGACUGCGGGUUCGAGUCCCGUACGGAACG [G6C U8C A14G] here?
**A.** The yeast fitness was 0.522.

**Q.** Which yeast fitness does the source give for GUUCGGUUGGUGUAAUGGUAACGCAUCUCCCUCCUAAGGAGAAGACUGCGGGUUCGAGUCCCGUACGGAACG [C5G C11U G25A] here?
**A.** The yeast fitness was 0.787.

**Q.** For GUUCCGUUGGCGUAAUGGUAACGCGUCUCCCUCAUAUGGAGAAGACUGCGGGUUCGAGUCCCGUACGGAACG [C34A A37U], which yeast fitness is on record?
**A.** The yeast fitness was 0.741.

**Q.** With GUUCCGUUGGCGUAAUGGUAACGAGUCUCUCUCCUAAGGAGAAGGCUGCGGGUUCGUGUCCUGUACGGAACG [C24A C30U A45G A57U C62U] as the variant, how does the yeast fitness read?
**A.** Its yeast fitness is 0.614.

**Q.** For GUUCCGUUGGCGUAAUGGUAUCGCCUCUCCCUCCUAAGGAGAGGACUGCGGGUUCGAGUCCCGUGCGGAACG [A21U G25C A43G A65G], which yeast fitness is on record?
**A.** Its yeast fitness is 0.609.

**Q.** For GUUCCGUUGGAGUAAUGGUAACGAGUCUCCCUCCUGAGGAGAAGACUACGGGUUCGAGUCCCGUACGGAACG [C11A C24A A36G G48A], which yeast fitness is on record?
**A.** The yeast fitness was ≤ 0.5.

**Q.** For GUUCCGUUGGCGUAAUGGUAAGGCGUCUCACUCCUAAGGAGAAGACUGCGAGUUCGAGUCCCGUACGGAACG [C22G C30A G51A], which yeast fitness is on record?
**A.** Its yeast fitness is ≤ 0.5.

**Q.** For GUUCGGUUGGCGUAAUGGUAACGCCUCUCCCUCCUAAGGAGAAGACCGCGGGUUCGAGUCCCGUACGGAACG [C5G G25C U47C], which yeast fitness is on record?
**A.** The yeast fitness was 0.545.

**Q.** For GUUCCGUUGGCCUCAUGGUAACGCGUCUCCCUCCUAAGGAGAAGACUGCGGGUUCGAGUCCCGUACGGAACG [G12C A14C], which yeast fitness is on record?
**A.** Its yeast fitness is 0.731.

**Q.** With GUUCCGUUGGCGUAAUGGUAACGCGUCUCACUCCUAAGGAGAUGACUGCGGGUUCGAGUCCCGUACGGAACG [C30A A43U] as the variant, how does the yeast fitness read?
**A.** The yeast fitness was 0.936.

**Q.** Which yeast fitness does the source give for GUUCCGUUGACGUAAUGGUUACGCGUCUCCCUCCCAAGGAGAAGACUCCGGGUUCGAGUACCGUACGGAACG [G10A A20U U35C G48C C60A] here?
**A.** The yeast fitness was ≤ 0.5.

**Q.** For GUUCCGUUGGCGUAAUGGUAACACGUCUCGCUCCUAAGGAGAAGACUGCGGGUUCGAGUCCCGUACGGUACG [G23A C30G A69U], which yeast fitness is on record?
**A.** Its yeast fitness is ≤ 0.5.

**Q.** For GUUCCGUUGGCGUAAUGGUAACGCGUCUCCGUCCUAAGGAGAAGAAUGCGGGUUCGAGUCCCCUUCGGAACG [C31G C46A G63C A65U], which yeast fitness is on record?
**A.** The yeast fitness was 0.509.

**Q.** Which yeast fitness does the source give for GUUCCGUUGGCGUCAUGGUAACGCGUCUCCUUCCUAAGGGGAAGACUGCGGGUUCGAGUCCCGUACGGAACG [A14C C31U A40G] here?
**A.** Its yeast fitness is ≤ 0.5.

**Q.** With GUUACGUUGGCGUAAUGGUAACGCGUCUCCCUCCUAAGGAGAAGAAUGCGGGUUCAAGUCCCGUACGGAACG [C4A C46A G56A] as the variant, how does the yeast fitness read?
**A.** Its yeast fitness is 0.736.

**Q.** Which yeast fitness does the source give for GUUUCGUUGGCGUAAUGGUAACGCGUCUCCCUCCUAAGGAGAAAAUUGCGGGUUCGAGUCCCGUACGGCACG [C4U G44A C46U A69C] here?
**A.** Its yeast fitness is 0.829.

**Q.** Which yeast fitness does the source give for GUUUGGUUGGCGUAAUGGUGACGCGUCUUCCUCCUAAGGAGAAGACUCCGGGUUCGAGUCCCCUACGGAACG [C4U C5G A20G C29U G48C G63C] here?
**A.** Its yeast fitness is ≤ 0.5.

**Q.** With GUUCCGUUGGCGUAAUGGUAAUGCGUCUCCCUCCUAAGGAGAAGCCUGCAGGUUCGAGUCCCGUACGGAACG [C22U A45C G50A] as the variant, how does the yeast fitness read?
**A.** Its yeast fitness is 0.698.

**Q.** With GUUCUGUUGGUGUAAUGGUAACGCGUCUCCCUCCUAAGGAGAAGUCUGCGGGUUCGAGUCCCGUACGGACCG [C5U C11U A45U A70C] as the variant, how does the yeast fitness read?
**A.** The yeast fitness was 0.725.

**Q.** For GUUUCGUUGGCGUACUGGUAACGCGUCUCCCUCCUAAGGAGAAGAAUGCGGGUUCGGGUCACGUACGGACCG [C4U A15C C46A A57G C61A A70C], which yeast fitness is on record?
**A.** The yeast fitness was ≤ 0.5.
